Assay outcomes from PubChem.
Shown are actives, neighbours in structure and some others; about 1.5% of the full set was active somewhere.
PKA-R1A act = activators of PKA-R1A complex | P00514+P68181 | PKA-R1A dissociation, Cy5-IP20 fluorescence polarization; scaled: DMSO 0%, 113 µM cGMP 100% | activation, % at 11.4 µM | hit rate 0.083% among 340,000 | AID 504707;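 active = percent activation above the mean of all tested compounds plus 3 SD, cut at about 19% in these data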;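 also: higher means more PKAc released from R1A so a rise in polarization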
SIRT5 block = sirtuin-5 (human) deacylase inhibition; Q9NXA8; Purified SirT5, succinyl-peptide AMC, trypsin-coupled fluorescence; inhibition, % at 15 µM; hit rate 1.1% among 330,000; AID 652115; in the data active = inhibition above about 15%
S100A4 MyoIIA = inhibitors of human S100A4 binding to myosin IIA peptide; P26447; hit rate 0.14% among 360,000; S100A4/TAMRA-MyoIIA peptide fluorescence polarization; AID 652163; inhibition, % at 10.7 µM;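 active = mean inhibition of at least 70% across replicates, with every replicate also reaching that level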
Target sequence (P26447 whole entry, looked up): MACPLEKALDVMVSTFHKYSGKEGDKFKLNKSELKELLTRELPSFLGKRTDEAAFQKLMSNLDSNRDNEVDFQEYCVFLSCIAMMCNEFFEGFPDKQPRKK
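Test system – S100A4 monomer (human) · Compound – single-point compound testing · Schedule – 5 min incubation before reading · Probe or stimulus – TAMRA-labelled myosin IIA heavy-chain peptide probe, 5 nM · Benchmarks – neutral control DMSO, positive control TFP · Medium – Calcium-containing HEPES buffer, pH 7.2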
CRFBP-R2 block = CRF-BP/CRF-R2 complex antagonism; HEK293 CRF-R2/CRF-BP, CRF-induced calcium fluorescence; inhibition, % at 11.8 µM; hit rate 0.59% among 350,000; AID 588475;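 active = inhibition of the ligand-induced calcium signal above about 50% at the single tested concentration, limit read from the data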
PKA-R2B act = activators of human PKA-R2B complex | P22694+P31323 | PKA-R2B holoenzyme dissociation, Cy5-IP20 fluorescence polarization; R2B truncated from residue 108, S112A mutant; 0% DMSO only, 100% 113 µM cGMP | activation, % at 11.4 µM | hit rate 0.079% among 340,000;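 active = activation above a cutoff set at the mean over all compounds plus 3 SD, cut at about 18% in these data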;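 also: higher means more holoenzyme dissociation and a rise in polarization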
Target sequence (P31323 whole entry, looked up, other chains not shown, the tested form may be a part): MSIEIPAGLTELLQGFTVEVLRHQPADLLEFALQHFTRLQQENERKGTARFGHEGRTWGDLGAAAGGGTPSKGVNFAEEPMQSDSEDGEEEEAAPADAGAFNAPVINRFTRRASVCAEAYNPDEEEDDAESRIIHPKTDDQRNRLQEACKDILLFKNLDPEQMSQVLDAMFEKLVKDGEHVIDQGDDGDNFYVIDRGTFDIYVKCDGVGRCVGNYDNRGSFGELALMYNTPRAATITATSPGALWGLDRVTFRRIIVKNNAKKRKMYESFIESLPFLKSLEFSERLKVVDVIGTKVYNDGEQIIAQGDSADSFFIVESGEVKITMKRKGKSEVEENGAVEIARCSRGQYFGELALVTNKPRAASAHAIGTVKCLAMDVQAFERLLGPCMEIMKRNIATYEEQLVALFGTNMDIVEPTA
Large screens that a line does not name were inactive.

CN1C(=O)c2cc(NC(=O)c3ccc(F)c(F)c3)ccc2OC[C@@H]2O[C@@H](CC(=O)N[C@@H]3CCN(Cc4ccccc4)C3)CC[C@@H]21	none (no result: PKA-R1A act, CRFBP-R2 block, PKA-R2B act)
COc1ccc(S(=O)(=O)Nc2nc3ccccc3nc2NCC2CCCO2)cc1 (stereo not drawn)	CRFBP-R2 block 113
COc1cccc(C2Nc3ccc4ccccc4c3C3=C2C(=O)CCC3)c1O (stereo not drawn)	SIRT5 block 22
CCCNC(=O)N1[C@@H](CO)[C@@H](c2ccccc2)C12CN(CCC(F)(F)F)C2	none (no result: PKA-R1A act, S100A4 MyoIIA, CRFBP-R2 block, PKA-R2B act)
CC1(C)CC(=O)C(N=Nc2ccc(Cl)cc2)=C(O)C1	none (no result: SIRT5 block, S100A4 MyoIIA)
COc1ccc(Cc2c(-c3cccc(Cl)c3)nc3ccc(C)cn23)c(C)c1	SIRT5 block 22.4 (no result: PKA-R1A act, CRFBP-R2 block, PKA-R2B act)
O=C(Nc1cccnc1)c1ccc(-c2ccc(Cl)cc2)o1	CRFBP-R2 block 57
Cc1ccc(NC(=O)CN2C(=O)N/C(=C\c3cccn3-c3cccc(C(=O)O)c3)C2=O)cc1	none (no result: SIRT5 block, S100A4 MyoIIA)
CC(C)NC(=O)N(C)C[C@H]1Oc2cc(-c3ccncc3)ccc2S(=O)(=O)N([C@@H](C)CO)C[C@@H]1C	none (no result: PKA-R1A act, CRFBP-R2 block, PKA-R2B act)
C[C@@H]1CN([C@H](C)CO)S(=O)(=O)c2ccc(Br)cc2O[C@H]1CN(C)Cc1cccc(C(=O)O)c1	none (no result: PKA-R1A act, CRFBP-R2 block, PKA-R2B act)
O=C/C(=C\Nc1ccccn1)c1nc2cc(Cl)ccc2o1	CRFBP-R2 block 80
C[C@H](CO)N1C[C@H](C)[C@@H](CN(C)Cc2cccc(F)c2)Oc2ncc(C#C[C@@H](C)O)cc2C1=O	S100A4 MyoIIA 141 (no result: PKA-R1A act, CRFBP-R2 block, PKA-R2B act)
O=C(NCN1CCCCC1)c1cnccn1	CRFBP-R2 block 50.8 (no result: SIRT5 block, S100A4 MyoIIA)
C[C@@H](O)C#Cc1ccc2c(c1)O[C@H](CN(C)C(=O)C1CCCCC1)[C@@H](C)CN([C@@H](C)CO)S2(=O)=O	none (no result: PKA-R1A act, CRFBP-R2 block, PKA-R2B act)
C[C@H](CO)N1C[C@H](C)[C@@H](CN(C)C(=O)c2ccc(F)cc2)Oc2ncc(-c3ccncc3)cc2C1=O	none (no result: PKA-R1A act, CRFBP-R2 block, PKA-R2B act)
Cc1ccc(S(=O)(=O)NNC(=O)C(=O)NNS(=O)(=O)c2ccc(C)cc2)cc1	none
COC(=O)[C@]12CCCCC=C1N(Cc1ccc(Cl)cc1Cl)C(=O)[C@H](CC(=O)NCc1cccc(C(F)(F)F)c1)C2	SIRT5 block 20 (no result: PKA-R1A act, CRFBP-R2 block, PKA-R2B act)
Cc1cc2c(Nc3ccccc3)ncnc2s1	SIRT5 block 16
C[C@H]1CN([C@@H](C)CO)C(=O)Cc2cc(NC(=O)c3ccncc3)ccc2O[C@H]1CN(C)C(=O)Nc1ccc2c(c1)OCO2	none (no result: PKA-R1A act, CRFBP-R2 block, PKA-R2B act)
C[C@H]1CN([C@@H](C)CO)C(=O)Cc2cc(NC(=O)Nc3ccc(C(F)(F)F)cc3)ccc2O[C@@H]1CN(C)C(=O)Nc1ccc2c(c1)OCO2	none (no result: PKA-R1A act, CRFBP-R2 block, PKA-R2B act)
CCCc1cc(=O)[nH]c(SCC(=O)c2ccc3c(c2)OCCO3)n1	none (no result: SIRT5 block, S100A4 MyoIIA)
CCCc1nc(NCCCOCC)c2nnn(Cc3ccccc3)c2n1	SIRT5 block 17
Cc1noc(C)c1S(=O)(=O)Nc1ccc2c(c1)CC(=O)N([C@H](C)CO)C[C@H](C)[C@@H](CN(C)Cc1ccccc1)O2	none (no result: PKA-R1A act, CRFBP-R2 block, PKA-R2B act)
COC(=O)C1=C(C)N(Cc2ccccc2C(F)(F)F)C(=NCc2ccc3c(c2)OCO3)NC1c1ccc(C(F)(F)F)cc1 (stereo not drawn)	none (no result: PKA-R1A act, CRFBP-R2 block, PKA-R2B act)
CCOC(=O)N1CCN(C(=O)/C(=C/c2cccs2)NC(=O)c2cccs2)CC1	SIRT5 block 17
C[C@H](CO)N1C[C@H](C)[C@@H](CN(C)Cc2ccc(-c3ccccc3)cc2)Oc2c(NC(=O)Nc3ccc(C(F)(F)F)cc3)cccc2C1=O	SIRT5 block 2.6
O=C1CC(O)(C(F)F)Oc2ccc3ccccc3c21 (stereo not drawn)	none (no result: SIRT5 block, S100A4 MyoIIA)
CC(OC(=O)c1ccc(-c2ccc(O)cc2)cc1)C(=O)NC1CCCCC1C (stereo not drawn)	CRFBP-R2 block 60
O=c1[nH]c(CN2CCN(S(=O)(=O)/C=C/c3ccccc3)CC2)nc2cc(Cl)ccc12	none
Cc1cccc(-c2oc3ccc(-c4ccc5c(c4)OCO5)cc3c2-c2ccc(OC3CCCCO3)cc2)c1 (stereo not drawn)	S100A4 MyoIIA 107 (no result: SIRT5 block)
CC(C)C(=O)NN(C(=O)c1ccccc1)c1ccccc1	none
CCN(CC(=O)Nc1c(F)cccc1F)C(=O)c1ccc(S(=O)(=O)N2CCC(C)CC2)cc1	CRFBP-R2 block 122
C[C@@H]1CCCCO[C@@H](CN(C)S(=O)(=O)c2ccc(Cl)cc2)[C@H](C)CN([C@H](C)CO)C(=O)c2cc(NS(=O)(=O)c3ccc(F)cc3)ccc2O1	none (no result: PKA-R1A act, CRFBP-R2 block, PKA-R2B act)
C[C@H](O)C#Cc1cnc2c(c1)C(=O)N([C@@H](C)CO)C[C@H](C)[C@@H](CN(C)Cc1cccc(F)c1)O2	none (no result: PKA-R1A act, CRFBP-R2 block, PKA-R2B act)
O=C(C[C@@H]1CC[C@H]2[C@@H](COC[C@H](O)CN2Cc2cccc(C(F)(F)F)c2)O1)NCc1ccc(Cl)cc1	none (no result: PKA-R1A act, CRFBP-R2 block, PKA-R2B act)
O=C(C[C@H]1CC[C@H]2[C@@H](COC[C@@H](O)CN2CC2CC2)O1)NCc1ccc(Cl)cc1	none (no result: PKA-R1A act, CRFBP-R2 block, PKA-R2B act)
Cc1cc(C)cc(CSCC(=O)N/N=C/c2ccc(OCC(=O)NCc3ccco3)cc2)c1	SIRT5 block 19.7
CCS(=O)(=O)Nc1ccc2c(c1)C(=O)N(C)C[C@H](OC)[C@@H](C)CN(C(=O)COC)[C@@H](C)CO2	none (no result: PKA-R1A act, CRFBP-R2 block, PKA-R2B act)
CC(=Cc1ccccc1)C=C1SC(=S)N(CCCC(=O)Nc2ccc(C(=O)O)cc2)C1=O	SIRT5 block 27.3 (no result: PKA-R1A act, CRFBP-R2 block, PKA-R2B act)
Cc1cc(F)ccc1NC(=O)C1CSC2(C)CCC(=O)N12 (stereo not drawn)	SIRT5 block 18
Cc1c(C(c2ccc(N(C)C)cc2)c2c(C)n(C)n(-c3ccccc3)c2=O)c(=O)n(-c2ccccc2)n1C	CRFBP-R2 block 53.6
O=C(Nc1ccccc1SCC1CSc2nc3ccccc3c(=O)n21)c1ccccc1 (stereo not drawn)	CRFBP-R2 block 67 (no result: SIRT5 block, S100A4 MyoIIA)
COc1ccc(NS(=O)(=O)c2ccc3c(c2)[C@H]2C=CC[C@H]2[C@@H](c2ccc(C(=O)O)cc2)N3)cc1	SIRT5 block 44.2
C[C@@H]1CCCCO[C@H](CN(C)Cc2ccc(C(=O)O)cc2)[C@@H](C)CN([C@@H](C)CO)C(=O)c2cc(NS(C)(=O)=O)ccc2O1	none (no result: PKA-R1A act, CRFBP-R2 block, PKA-R2B act)
CN(N=Cc1ccc([N+](=O)[O-])cc1)c1ccccn1	S100A4 MyoIIA 84
COc1ccc(CN2CCN(CCCc3ccccc3)C(CCO)C2)c(OC)c1 (stereo not drawn)	SIRT5 block 18
CN(C)c1ccc(/C=C2/SC(=O)N(CCN=C3NS(=O)(=O)c4ccccc43)C2=O)cc1	SIRT5 block 18
O=C(CCSc1ccc(Br)cc1)Nc1cccnc1	CRFBP-R2 block 110
CCOC(=O)N1CCN(c2ccccc2OC)CC1	none
O=C(C[C@H]1C=C[C@@H](NC(=O)c2ccncc2)[C@H](CO)O1)NCc1ccncn1	none (no result: PKA-R1A act, CRFBP-R2 block, PKA-R2B act)
COC(=O)c1ccccc1NC(=O)CCS(=O)(=O)c1ccc(Br)s1	none (no result: SIRT5 block, S100A4 MyoIIA)
COCC(=O)N1CC2(C1)CN(Cc1cc(F)ccc1F)[C@@H](CO)c1c2c2ccc(OC)cc2n1C	none (no result: PKA-R1A act, CRFBP-R2 block, PKA-R2B act)
COc1ccc(/C=N/NC(=S)Nc2cccc(C(=O)O)c2)cc1OC	none
C[C@@H]1CN([C@H](C)CO)C(=O)Cc2cc(NS(C)(=O)=O)ccc2O[C@@H]1CN(C)CC1CCCCC1	none (no result: PKA-R1A act, CRFBP-R2 block, PKA-R2B act)
CC(=O)C1=C(O)C(=O)N(c2nccs2)C1c1ccccc1 (stereo not drawn)	CRFBP-R2 block 94 (no result: SIRT5 block, S100A4 MyoIIA)
Cc1ccn(C(=O)c2ccc(NC(=O)C3CCCCC3)cc2)n1	CRFBP-R2 block 54 (no result: SIRT5 block, S100A4 MyoIIA)
